# Measurements from ChEMBL document CHEMBL1926577, “Novel 1,3,4-heterodiazole analogues: synthesis and in-vitro antitumor activity” (2012).
# The source made the active and inactive calls. The rule behind the calls is not given here.
# Columns and labels:
# Type in all cases: functional
# SK-MEL-28 = assay: Growth inhibition of human SK-MEL-28 cells at 10 uM after 48 hrs by coulter counter method; conditions: SK-MEL-28, 48 h, read-out: GI
# Summary of the method: (§1)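 NCI 60-cell-line panel, single dose. Compound dissolved first in DMSO, then diluted in phosphate-buffered saline so that every final dilution held under 1% DMSO. Duplicate wells received cells at 6 × 10⁴ cells/ml. Controls held PBS/DMSO at the same dilution. Plates were incubated 48 h at 37 °C under 5% CO₂. Cells were then diluted 10-fold in saline and counted on a Coulter counter, with counts corrected for the dilution. Results are given as percent growth inhibition.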
# HL-60(TB) = assay: Growth inhibition of human HL-60(TB) cells at 10 uM after 48 hrs by coulter counter method; conditions: HL-60, 48 h, read-out: GI
# Summary of the method: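 Single-dose screen on the NCI 60-line panel (leukemia subpanel). Compound is dissolved in DMSO and diluted in PBS, with final DMSO below 1%. Duplicate wells hold 6 × 10⁴ cells/ml at 37 °C, 5% CO₂, for 48 h. Cells are counted by Coulter counter after 10-fold saline dilution. Read-out is percent growth versus PBS/DMSO controls, expressed as % growth inhibition.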
# NCI-H322M = assay: Growth inhibition of human NCI-H322M cells at 10 uM after 48 hrs by coulter counter method; conditions: read-out: GI; summary of the method: as §1
# ACHN = assay: Growth inhibition of human ACHN cells at 10 uM after 48 hrs by coulter counter method; conditions: read-out: GI; summary of the method: as §1
# EKVX = assay: Growth inhibition of human EKVX cells at 10 uM after 48 hrs by coulter counter method; conditions: read-out: GI; summary of the method: as §1
# SNB-19 = assay: Growth inhibition of human SNB19 cells at 10 uM after 48 hrs by coulter counter method; conditions: SNB-19, 48 h, read-out: GI; summary of the method: as §1
# KM12 = assay: Growth inhibition of human KM12 cells at 10 uM after 48 hrs by coulter counter method; conditions: KM12, 48 h, read-out: GI; summary of the method: as §1
# PC-3 = assay: Growth inhibition of human PC3 cells at 10 uM after 48 hrs by coulter counter method; conditions: PC-3, 48 h, read-out: GI; summary of the method: as §1
# BT-549 = assay: Growth inhibition of human BT549 cells at 10 uM after 48 hrs by coulter counter method; conditions: BT-549, 48 h, read-out: GI; summary of the method: as §1
# SF-295 = assay: Growth inhibition of human SF295 cells at 10 uM after 48 hrs by coulter counter method; conditions: SF-295, 48 h, read-out: GI; summary of the method: as §1
# NCI-H522 = assay: Growth inhibition of human NCI-H522 cells at 10 uM after 48 hrs by coulter counter method; conditions: NCI-H522, 48 h, read-out: GI; summary of the method: as §1
# CCRF-CEM = assay: Growth inhibition of human CCRF-CEM cells at 10 uM after 48 hrs by coulter counter method; conditions: read-out: GI; summary of the method: as §1
# HT-29 = assay: Growth inhibition of human HT-29 cells at 10 uM after 48 hrs by coulter counter method; conditions: HT-29, 48 h, read-out: GI; summary of the method: as §1
# UO-31 = assay: Growth inhibition of human UO31 cells at 10 uM after 48 hrs by coulter counter method; summary of the method: as §1
# MDA-MB-435 = assay: Growth inhibition of human MDA-MB-435 cells at 10 uM after 48 hrs by coulter counter method; conditions: MDA-MB-435, 48 h, read-out: GI; summary of the method: as §1
# A549 = assay: Growth inhibition of human A549 cells at 10 uM after 48 hrs by coulter counter method; conditions: A549, 48 h, read-out: GI; summary of the method: as §1
# LOX IMVI = assay: Growth inhibition of human LOXIMVI cells at 10 uM after 48 hrs by coulter counter method; summary of the method: as §1
# TK-10 = assay: Growth inhibition of human TK10 cells at 10 uM after 48 hrs by coulter counter method; conditions: TK-10, 48 h, read-out: GI; summary of the method: as §1
# IGROV-1 = assay: Growth inhibition of human IGROV1 cells at 10 uM after 48 hrs by coulter counter method; summary of the method: as §1
# CAKI-1 = assay: Growth inhibition of human Caki1 cells at 10 uM after 48 hrs by coulter counter method; summary of the method: as §1
# NCI-H23 = assay: Growth inhibition of human NCI-H23 cells at 10 uM after 48 hrs by coulter counter method; conditions: NCI-H23, 48 h, read-out: GI; summary of the method: as §1
# MOLT-4 = assay: Growth inhibition of human MOLT4 cells at 10 uM after 48 hrs by coulter counter method; conditions: MOLT-4, 48 h, read-out: GI; summary of the method: as §1
# NCI/ADR-RES = assay: Growth inhibition of human NCI/ADR-RES cells at 10 uM after 48 hrs by coulter counter method; conditions: read-out: GI; summary of the method: as §1
# SR = assay: Growth inhibition of human SR cells at 10 uM after 48 hrs by coulter counter method; conditions: read-out: GI; summary of the method: as §1
# SK-MEL-2 = assay: Growth inhibition of human SK-MEL-2 cells at 10 uM after 48 hrs by coulter counter method; conditions: SK-MEL-2, 48 h, read-out: GI; summary of the method: as §1
# K562 = assay: Growth inhibition of human K562 cells at 10 uM after 48 hrs by coulter counter method; conditions: K562, 48 h, read-out: GI; summary of the method: as §1
# OVCAR-8 = assay: Growth inhibition of human OVCAR8 cells at 10 uM after 48 hrs by coulter counter method; conditions: OVCAR-8, 48 h, read-out: GI; summary of the method: as §1
# NCI-H226 = assay: Growth inhibition of human NCI-H226 cells at 10 uM after 48 hrs by coulter counter method; conditions: NCI-H226, 48 h, read-out: GI; summary of the method: as §1
# HCT-116 = assay: Growth inhibition of human HCT116 cells at 10 uM after 48 hrs by coulter counter method; conditions: HCT-116, 48 h, read-out: GI; summary of the method: as §1
# UACC-62 = assay: Growth inhibition of human UACC62 cells at 10 uM after 48 hrs by coulter counter method; conditions: UACC-62, 48 h, read-out: GI; summary of the method: as §1
# U-251 = assay: Growth inhibition of human U251 cells at 10 uM after 48 hrs by coulter counter method; conditions: U-251, 48 h, read-out: GI; summary of the method: as §1
# 786-0 = assay: Growth inhibition of human 786-0 cells at 10 uM after 48 hrs by coulter counter method; conditions: 786-0, 48 h, read-out: GI; summary of the method: as §1
# SN12C = assay: Growth inhibition of human SN12C cells at 10 uM after 48 hrs by coulter counter method; conditions: read-out: GI; summary of the method: as §1
# HCT-15 = assay: Growth inhibition of human HCT15 cells at 10 uM after 48 hrs by coulter counter method; conditions: HCT-15, 48 h, read-out: GI; summary of the method: as §1
# RPMI-8226 = assay: Growth inhibition of human RPMI8226 cells at 10 uM after 48 hrs by coulter counter method; conditions: RPMI-8226, 48 h, read-out: GI; summary of the method: as §1
# SF-268 = assay: Growth inhibition of human SF268 cells at 10 uM after 48 hrs by coulter counter method; conditions: SF-268, 48 h, read-out: GI; summary of the method: as §1
# SK-MEL-5 = assay: Growth inhibition of human SK-MEL-5 cells at 10 uM after 48 hrs by coulter counter method; conditions: SK-MEL-5, 48 h, read-out: GI; summary of the method: as §1
# MDA-MB-468 = assay: Growth inhibition of human MDA-MB-468 cells at 10 uM after 48 hrs by coulter counter method; conditions: MDA-MB-468, 48 h, read-out: GI; summary of the method: as §1
# SNB-75 = assay: Growth inhibition of human SNB75 cells at 10 uM after 48 hrs by coulter counter method; conditions: SNB-75, 48 h, read-out: GI; summary of the method: as §1
# M14 = assay: Growth inhibition of human M14 cells at 10 uM after 48 hrs by coulter counter method; conditions: M14, 48 h, read-out: GI; summary of the method: as §1
# UACC-257 = assay: Growth inhibition of human UACC257 cells at 10 uM after 48 hrs by coulter counter method; conditions: UACC-257, 48 h, read-out: GI; summary of the method: as §1
# Malme-3M = assay: Growth inhibition of human MALME-3M cells at 10 uM after 48 hrs by coulter counter method; conditions: read-out: GI; summary of the method: as §1
# A498 = assay: Growth inhibition of human A498 cells at 10 uM after 48 hrs by coulter counter method; conditions: A498, 48 h, read-out: GI; summary of the method: as §1
# MCF7 = assay: Growth inhibition of human MCF7 cells at 10 uM after 48 hrs by coulter counter method; conditions: MCF7, 48 h, read-out: GI; summary of the method: as §1
# T47D = assay: Growth inhibition of human T47D cells at 10 uM after 48 hrs by coulter counter method; conditions: read-out: GI; summary of the method: as §1
smiles,measurement,setting,value
O=C1CN2N=C(c3ccc(Cl)cc3)SC2=N1,inhibition of growth at 10 µM,SK-MEL-28,< 10%
same,inhibition of growth at 10 µM,HL-60(TB),< 10%
same,inhibition of growth at 10 µM,NCI-H322M,31%
same,inhibition of growth at 10 µM,ACHN,17.3%
same,inhibition of growth at 10 µM,EKVX,< 10%
same,inhibition of growth at 10 µM,SNB-19,18.2%
same,inhibition of growth at 10 µM,KM12,38.3%
same,inhibition of growth at 10 µM,PC-3,25.7%
same,inhibition of growth at 10 µM,BT-549,39.5%
same,inhibition of growth at 10 µM,SF-295,38.6%
same,inhibition of growth at 10 µM,NCI-H522,32.4%
same,inhibition of growth at 10 µM,CCRF-CEM,62.5%
same,inhibition of growth at 10 µM,HT-29,31.1%
same,growth inhibition (GI),UO-31,Active
same,inhibition of growth at 10 µM,MDA-MB-435,11.7%
same,inhibition of growth at 10 µM,A549,< 10%
same,growth inhibition (GI),LOX IMVI,Active
same,inhibition of growth at 10 µM,TK-10,< 10%
same,growth inhibition (GI),IGROV-1,Active
same,growth inhibition (GI),CAKI-1,Active
same,inhibition of growth at 10 µM,NCI-H23,14.9%
same,inhibition of growth at 10 µM,MOLT-4,24%
same,inhibition of growth at 10 µM,NCI/ADR-RES,< 10%
same,inhibition of growth at 10 µM,SR,32.5%
same,inhibition of growth at 10 µM,SK-MEL-2,< 10%
same,inhibition of growth at 10 µM,K562,18.8%
same,inhibition of growth at 10 µM,OVCAR-8,39.8%
same,inhibition of growth at 10 µM,NCI-H226,11.4%
same,inhibition of growth at 10 µM,HCT-116,39.9%
same,inhibition of growth at 10 µM,UACC-62,20.7%
same,inhibition of growth at 10 µM,U-251,19.9%
same,inhibition of growth at 10 µM,786-0,< 10%
same,inhibition of growth at 10 µM,SN12C,20.1%
same,inhibition of growth at 10 µM,HCT-15,51.2%
same,inhibition of growth at 10 µM,RPMI-8226,43.5%
same,inhibition of growth at 10 µM,SF-268,16.5%
same,inhibition of growth at 10 µM,SK-MEL-5,21.2%
same,inhibition of growth at 10 µM,MDA-MB-468,< 10%
same,inhibition of growth at 10 µM,SNB-75,< 10%
same,inhibition of growth at 10 µM,M14,31.4%
same,inhibition of growth at 10 µM,UACC-257,< 10%
same,inhibition of growth at 10 µM,Malme-3M,22%
same,inhibition of growth at 10 µM,A498,< 10%
same,inhibition of growth at 10 µM,MCF7,25.7%
same,inhibition of growth at 10 µM,T47D,13%
